Hep lipid drop – hepatic lipid droplet formation modulation | AML12 mouse hepatocytes, oleate lipid droplets, BODIPY imaging | inhibition, % at 6.5 µM | 240,000 tested, 0.4% active;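 active = lipid droplet intensity inhibited by at least 50%, with more than 500 cells counted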
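Assay system: AML12 hepatocytes (mouse); Probe or stimulus: oleic acid at 100 µM to induce lipid droplet formation; Dosing: compound at 6.5 µM only; Schedule: compound with oleate, overnight; Detection: fluorescence imaging, 20x objective, two fields per well; Measure: % inhibition of lipid droplet signal.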
ADAM10 inh – ADAM10 inhibition, QFRET primary screen. O14672. recombinant ADAM10, EDANS/DABCYL FRET peptide cleavage, 3 h. inhibition, % at 7 µM. 370,000 tested, 0.62% active. AID 720582;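 active = inhibition above a per-campaign cutoff equal to the mean of compounds falling between control-based bounds plus 3 SD, cut at about 20% in these data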;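 note: 0% = DMSO wells while the 100% control is not disclosed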
Target sequence (O14672 214-748 limits assumed): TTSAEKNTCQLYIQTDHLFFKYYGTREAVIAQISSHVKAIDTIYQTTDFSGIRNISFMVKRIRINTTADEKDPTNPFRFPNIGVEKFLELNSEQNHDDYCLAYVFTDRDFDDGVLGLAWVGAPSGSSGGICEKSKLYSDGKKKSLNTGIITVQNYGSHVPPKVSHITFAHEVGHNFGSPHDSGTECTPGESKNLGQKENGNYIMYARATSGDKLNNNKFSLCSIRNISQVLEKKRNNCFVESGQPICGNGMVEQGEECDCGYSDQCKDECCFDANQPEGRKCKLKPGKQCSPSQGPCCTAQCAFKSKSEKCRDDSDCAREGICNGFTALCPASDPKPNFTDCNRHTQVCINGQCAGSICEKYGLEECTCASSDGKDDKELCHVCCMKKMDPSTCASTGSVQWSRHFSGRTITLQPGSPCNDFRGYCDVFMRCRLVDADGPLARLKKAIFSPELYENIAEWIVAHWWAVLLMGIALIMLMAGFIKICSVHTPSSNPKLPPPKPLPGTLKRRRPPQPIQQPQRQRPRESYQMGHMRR
V-ATPase pH – regulators of yeast V-ATPase proton transport. S. cerevisiae, pHLuorin cytosolic pH fluorescence. response, % at 10 µM. 350,000 tested, 0.37% active. AID 504577; in the data active = response mostly above about 7.3%, no sharp cut-off; inactive = mostly below about 5.4%; note: actives read high
MPTP inh – permeability transition pore inhibition; isolated mouse mitochondria, Ca2+ swelling absorbance, 30 min; inhibition, % at 10 µM; 360,000 tested, 1.4% active;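 active = inhibition of 50% or more, scaled per plate between neutral and stimulator controls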;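 note: 0% = DMSO wells given calcium and 100% = 1 mM EGTA wells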
aDG glyco act – increases alpha dystroglycan glycosylation. activation, % at 10 µM. AID 624168. Pro5-aDG cells, alpha-DG glycosylation AlphaScreen (IIH6); 0% Pro5, 100% B10-LARGE cell signal. 360,000 tested, 0.22% active;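 active = activation of at least 8% versus controls, or a plate z-score of at least 8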;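 note: Pro5 are CHO cells carrying HIG-tagged alpha-DG that lacks glycosylation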
ADAM17 inh – ADAM17 inhibition, QFRET primary screen. P78536. recombinant ADAM17, EDANS/DABCYL FRET peptide cleavage. inhibition, % at 6.95 µM. 370,000 tested, 0.83% active;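 active = inhibition above the mean of compounds lying between control limits plus 3 SD, set per campaign, cut at about 8.5% in these data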;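 note: 0% = DMSO-only wells as the low control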
ADAM10 confirm – confirmation of inhibitors of human ADAM10. AID 743208. 2,100 tested, 1% active. shares compounds with ADAM10 inh. inhibition, % at 6.95 µM. ADAM10 QFRET peptide cleavage, EDANS fluorescence;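 active = inhibition above about 20% chosen separately for each screening run, limit read from the data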;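 note: 0% = DMSO wells and 100% = marimastat wells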
ADAM17 counter – counter-screen for ADAM10 exosite inhibitors: inhibitors of human ADAM17 | shares compounds with ADAM10 inh | ADAM17 QFRET peptide cleavage, EDANS fluorescence | inhibition, % at 6.95 µM | 2,100 tested, 0.5% active;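 active = mean triplicate inhibition above the solvent-only control wells' mean plus 3 SD, cut at about 12% in these data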;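 note: 0% = DMSO wells and 100% = marimastat wells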
ADAM10 counter – ADAM10 inhibition, counter-screen for ADAM17 exosite hits | recombinant ADAM10, EDANS/DABCYL FRET peptide cleavage, 3 h | inhibition, % at 6.95 µM | shares compounds with ADAM17 inh | AID 743256 | 2,900 tested, 47% active;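 active = mean inhibition over the triplicate runs exceeds the activity threshold set in the earlier primary screen, cut at about 20% in these data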;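 note: 0% = DMSO wells and 100% = marimastat wells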
ADAM17 confirm – human ADAM17 inhibition, confirmation; shares compounds with ADAM17 inh; recombinant ADAM17, EDANS/DABCYL QFRET peptide cleavage; inhibition, % at 6.95 µM; 2,900 tested, 65% active;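 active = mean inhibition across replicates above the hit cutoff set in the primary screen, cut at about 8.5% in these data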;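 note: 0% = DMSO wells and 100% = marimastat wells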
An asterisk follows results filed as active; i = inactive; . = not tested or not shown. This is a sample that favours compounds with a hit; in the whole collection about 3.1% have one here.

SMILES	Hep lipid drop	ADAM10 inh	V-ATPase pH	MPTP inh	aDG glyco act	ADAM17 inh	ADAM10 confirm	ADAM17 counter	ADAM10 counter	ADAM17 confirm
CCN(C[C@@H]1[C@@H](c2ccccc2)[C@H](CO)N1S(C)(=O)=O)C(=O)C1CCC1	.	-3.5	.	.	.	-1.6	.	.	.	.
CCN1Cc2nnn(CC3CCCCC3)c2-c2ccccc2S1(=O)=O	.	6.5	.	.	.	-1.8	.	.	.	.
C[C@H](NC(=O)c1nc[nH]c1C(=O)N[C@@H](Cc1ccccc1)C(=O)OCc1ccccc1)C(=O)OC(C)(C)C	1.1	24.4*	-2.0	0.4	0.2	10.6*	9.7	2.9	26.1*	13.6*
CCCCCN1CCCCC(NC(=O)C2CCCCC2)C1=O (stereo unspecified)	.	-10.6	.	.	.	-6.0	.	.	.	.
Cc1ccc(NC(=O)CN(Cc2ccco2)Cc2ccccc2O)cc1C	7.9	28.0*	-0.8	4.2	0.1	13.8*	4.0	0.9	30.4*	14.2*
CCN(c1ccccc1)S(=O)(=O)c1ccc(C(=O)NC2CCCCC2)cc1	.	-8.6	.	4.6	-0.1	-3.1	.	.	.	.
CC(O)[C@H]1CNCCN1CC1(c2ccccc2)CC1 (stereo partly specified)	.	20.3*	1.6	0.7	0.0	11.0*	1.9	0.1	-5.1	1.0
O=[N+]([O-])c1cccnc1N1CCC(c2cc(-c3cccc(C(F)(F)F)c3)n[nH]2)CC1	5.2	20.2*	-0.7	0.6	1.6	10.5*	14.8	3.3	47.8*	19.4*
CN(C)c1ccc(NC(=O)c2cn(-c3ccccc3)nc2-c2cccs2)cc1	5.9	28.2*	-3.4	1.2	-0.5	13.3*	14.4	6.2	19.7	9.7*
OC(COCC(F)(F)C(F)(F)C(F)(F)C(F)F)Cn1c2ccccc2c2ccccc21 (stereo unspecified)	-36.8	34.0*	-0.4	8.5	3.8	14.7*	12.1	5.4	29.2*	19.1*
COC(=O)C1=CC[C@@H](NC(=O)OC(C)(C)C)[C@H](O)[C@H]1O[Si](C)(C)C(C)(C)C	.	21.8*	.	.	.	9.9*	0.5	-0.2	5.0	4.1
Cc1ccc(N2C(=O)C3C4C=CC(CNC(=S)Nc5ccc(Cl)cc5)(O4)C3C2=O)cc1 (stereo unspecified)	8.7	14.1	-4.5	2.9	0.7	0.9	.	.	.	.
CC(C)N1CCc2c(-c3nc4ccccc4s3)csc2C1	.	-9.7	.	.	.	-2.8	.	.	.	.
COc1ccc(S(=O)(=O)N(C)C[C@H]2Oc3ccc(NS(=O)(=O)c4ccccc4)cc3C(=O)N([C@H](C)CO)C[C@@H]2C)cc1	.	-8.2	1.8	-0.3	-0.2	-2.3	.	.	.	.
CC(C)C[C@H](NC(=O)c1nc[nH]c1C(=O)NCCCCCNC(=O)OC(C)(C)C)C(=O)OCc1ccccc1	-1.2	29.1*	-3.6	0.4	0.0	14.0*	9.1	2.4	42.1*	20.6*
CN(CC(=O)Nc1ccc(Cl)c(C(F)(F)F)c1)C(=O)CC1Sc2ccccc2NC1=O (stereo unspecified)	-16.8	33.4*	0.7	-0.5	1.4	13.5*	1.1	0.3	26.3*	12.9*
COc1ccc(S(=O)(=O)N(CC(=O)Nc2ccc(S(=O)(=O)N3CCOCC3)cc2)Cc2ccc(F)cc2)cc1	9.0	31.9*	0.8	4.2	-0.4	9.4*	6.6	1.7	41.2*	16.5*
Cc1ccc(C(=O)Nc2nnc(NC(=S)Nc3ccccc3)s2)cc1	21.4	23.7*	0.3	3.6	0.4	9.2*	12.2	3.5	-8.7	3.2
O=[N+]([O-])c1cccnc1N1CCC(c2cc(-c3ccc(Cl)cc3Cl)n[nH]2)CC1	-6.7	30.0*	-2.3	-6.1	-0.1	11.3*	7.5	2.1	31.0*	16.7*
COC(=O)[C@]12C[C@H](CC(=O)NCc3cccc(C(F)(F)F)c3)C(=O)N(Cc3ccccc3)C1=C[C@H](C(C)C)O[C@@H]2C1CC1	.	10.0	.	.	.	6.3	.	.	.	.
Brc1ccc(-c2nn3c(-c4ccccc4)nnc3s2)o1	.	-6.7	.	.	.	0.4	.	.	.	.
COc1ccccc1CNC(=O)c1ccc(-c2ccccc2C(F)(F)F)o1	-34.3	4.9	-0.3	-0.3	0.7	0.8	.	.	.	.
COc1ccc(OC)c(NC(=S)NCCC(c2ccccc2)c2ccccc2)c1	.	21.4*	5.0	-0.3	1.7	8.7*	6.9	1.5	23.4*	21.6*
CN(C)c1ccc(C2CNC(c3ccc(Cl)c([N+](=O)[O-])c3)c3[nH]c4ccccc4c32)cc1 (stereo unspecified)	-1.0	3.2	0.3	4.0	-0.5	1.0	.	.	.	.
Cc1ccc(NC(=O)COC(=O)CC2CC3CCC2C3)cc1S(=O)(=O)N1CCOCC1 (stereo unspecified)	.	23.3*	-1.8	0.1	-0.1	12.4*	0.9	0.2	10.6	8.0
SMILES	Hep lipid drop	ADAM10 inh	V-ATPase pH	MPTP inh	aDG glyco act	ADAM17 inh	ADAM10 confirm	ADAM17 counter	ADAM10 counter	ADAM17 confirm
O=C(Nc1ccc(F)cc1)OC1CC2CC1[C@H]1CCCCN1C2 (stereo partly specified)	.	-7.0	.	.	.	-3.2	.	.	.	.
COC(=O)c1ccc(NC(=S)NC(=O)C2CCC2)cc1	-2.0	-2.8	-0.7	0.6	-0.2	-1.2	.	.	.	.
CC(C)(C)c1ccc(OCCC(=O)Nc2cccc(S(=O)(=O)N3CCOCC3)c2)cc1	-2.3	31.6*	-1.0	0.0	0.1	14.9*	4.6	3.7	32.4*	19.2*
O=C(Nc1ccc2[nH]c(=S)sc2c1)c1ccccc1	0.9	5.4	-2.0	-2.9	0.0	-1.1	.	.	.	.
Cc1ccc(-n2c(Cc3cccs3)nnc2SCC(=O)Nc2ccc(OCc3ccccc3)cc2)cc1	.	21.3*	.	.	.	11.8*	10.5	3.5	22.3*	14.8*
O=C(COC(=O)CCCOc1ccc(Cl)cc1Cl)Nc1cccc(Cl)c1	.	23.0*	-3.3	1.3	0.0	12.8*	9.2	4.1	37.7*	20.2*
O=C(CNC(=O)c1[nH]cnc1C(=O)N[C@@H](Cc1ccccc1)C(=O)OCc1ccccc1)OCc1ccccc1	-2.3	22.2*	1.0	2.0	0.4	8.8*	7.7	2.7	24.9*	15.0*
CCOc1c2ccc(C(=O)NCc3ccc(OC(F)(F)F)cc3)cc2nn1CC	.	i	2.0	-1.8	0.1	-150.8	.	.	.	.

Bioassay records (PubChem)
